Drawing on ChEMBL document CHEMBL4014299, “Synthesis and anti-HIV activities of unsymmetrical long chain dicarboxylate esters of dinucleoside reverse transcriptase inhibitors” (Bioorg Med Chem Lett, 2017), this text covers EC50 and CC50 for 16 molecules.

SMILES strings stand for the structures.

Assay type in all cases: cell-based
The nature of data set [1]: Inhibition of HIV1 3B […] reverse transcriptase infected in human P4R5 MAGI cells assessed as reduction in viral infection after 2 hrs by Galacto-Star beta-galactosidase reporter gene assay. The settings on record: Human immunodeficiency virus 1, 3B. In outline:
(§1)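 Single-round infection against cell-free virus: compounds, virus and target cells incubated together 2 h, cells washed, then cultured a further 48 h. Infection read as HIV-LTR-driven galactosidase expression; EC50 = 50% effective concentration. Line 2 uses the X4 (lymphocytotropic) strain, line 3 the R5 (monocytotropic) strain. DMSO served as negative control and dextran sulfate as positive control. Triplicate (n = 3).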

The nature of data set [2]: Cytotoxicity against human P4R5 MAGI cells after 2 hrs by MTT assay. In outline:
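Cytotoxicity to target cells by MTT assay, giving CC50 (50% toxic concentration). Run in triplicate (n = 3).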

Data set [3] can be described thus: Inhibition of HIV1 BaL […] reverse transcriptase infected in human P4R5 MAGI cells assessed as reduction in viral infection after 2 hrs by Galacto-Star beta-galactosidase reporter gene assay. The settings on record: Human immunodeficiency virus 1, BaL. In outline:
as §1
For orientation: Reporter assays use an easily measured gene product as a stand-in for the process of interest.

Take `Cc1cn([C@H]2C[C@H](N=[N+]=[N-])[C@@H](COC(=O)CCCCCCC(=O)OC[C@H]3O[C@@H](n4cc(C)c(=O)[nH]c4=O)C[C@@H]3N=[N+]=[N-])O2)c(=O)[nH]c1=O`: the EC50 was 0.2 µM in data set [1] and below 0.15 µM in data set [3]. This molecule returned a CC50 at 2 h in data set [2] above 148 µM.
For `Cc1cn([C@H]2C[C@H](F)[C@@H](COC(=O)CCC(=O)OC[C@@H]3O[C@H](n4ccc(N)nc4=O)CS3)O2)c(=O)[nH]c1=O`, in that order: 44.5 µM, 42.2 µM and above 180 µM.
For the molecule `Cc1cn([C@H]2C[C@H](N=[N+]=[N-])[C@@H](COC(=O)CCC(=O)OC[C@H]3O[C@@H](n4cc(C)c(=O)[nH]c4=O)C[C@@H]3N=[N+]=[N-])O2)c(=O)[nH]c1=O`, the EC50 in data set [1] came to 14 µM; in data set [3], 68.1 µM. Also, in data set [2], the CC50 at 2 h was above 162 µM.
For `Cc1cn([C@H]2C[C@H](F)[C@@H](COC(=O)CCCCCCCCCCCCC(=O)O)O2)c(=O)[nH]c1=O`, in that order: 1.8 µM, 0.55 µM and above 61 µM.
For `Cc1cn([C@H]2C[C@H](F)[C@@H](COC(=O)CCCCCCCCCCCCC(=O)OC[C@@H]3O[C@H](n4cc(F)c(N)nc4=O)CS3)O2)c(=O)[nH]c1=O` the same measures were 0.047 µM, 0.075 µM and above 42 µM.
Consider `Cc1cn([C@H]2C[C@H](N=[N+]=[N-])[C@@H](COC(=O)CCC(=O)OC[C@H]3O[C@@H](n4cc(C)c(=O)[nH]c4=O)C[C@@H]3F)O2)c(=O)[nH]c1=O`, for which the figures for the EC50 in data set [1] and in data set [3] were 14.7 µM and 17.5 µM, respectively. The same molecule displayed a CC50 at 2 h in data set [2] above 168 µM.
For the molecule `Cc1cn([C@H]2C[C@H](F)[C@@H](COC(=O)CCC(=O)OC[C@H]3O[C@@H](n4cc(C)c(=O)[nH]c4=O)C[C@@H]3F)O2)c(=O)[nH]c1=O`, the EC50 stood at 3.7 µM in data set [1] and 3 µM in data set [3]. In addition, the cytotoxic concentration (CC50) at 2 h in data set [2] was above 175 µM.
For `Cc1cn([C@H]2C[C@H](F)[C@@H](COC(=O)CCCCCCCCCCCCC(=O)OC[C@@H]3O[C@H](n4ccc(N)nc4=O)CS3)O2)c(=O)[nH]c1=O`, the EC50 in data set [1] was found to be 0.1 µM; in data set [3], 0.07 µM. The molecule also gave a CC50 at 2 h in data set [2] above 43 µM.
For `Nc1ccn([C@@H]2CS[C@H](COC(=O)CCCCCCC(=O)OC[C@@H]3O[C@H](n4ccc(N)nc4=O)CS3)O2)c(=O)n1` the same measures were 26.6 µM, 4.7 µM and above 168 µM.
As for `Cc1cn([C@H]2C[C@H](F)[C@@H](COC(=O)CCCCCCC(=O)OC[C@H]3O[C@@H](n4cc(C)c(=O)[nH]c4=O)C[C@@H]3F)O2)c(=O)[nH]c1=O`, the EC50 was 0.4 µM in data set [1] and 0.5 µM in data set [3]. Also, the CC50 at 2 h in data set [2] is above 160 µM.
For `Nc1ccn([C@@H]2CS[C@H](COC(=O)CCCCCCCCCCCCC(=O)OC[C@@H]3O[C@H](n4cc(F)c(N)nc4=O)CS3)O2)c(=O)n1` the same measures were 0.18 µM, 0.073 µM and above 43 µM.
For `Cc1cn([C@H]2C[C@H](N=[N+]=[N-])[C@@H](COC(=O)CCC(=O)OC[C@@H]3O[C@H](n4ccc(N)nc4=O)CS3)O2)c(=O)[nH]c1=O`, in that order: 16.1 µM, 19.2 µM and above 173 µM.
As for `Cc1cn([C@H]2C[C@H](F)[C@@H](CO)O2)c(=O)[nH]c1=O` [ALOVUDINE], the EC50 in data set [1] stood at 0.8 µM; in data set [3], 3.3 µM. Further, in data set [2], the half-maximal cytotoxic concentration (CC50) at 2 h is above 410 µM.
For `Nc1nc(=O)n([C@@H]2CS[C@H](CO)O2)cc1F` [EMTRICITABINE], in that order: 1.9 µM, 0.7 µM and above 200 µM.
For `Nc1ccn([C@@H]2CS[C@H](CO)O2)c(=O)n1` [LAMIVUDINE] the same measures were 32.7 µM, 11.3 µM and 80.3 µM.
For `Cc1cn([C@H]2C[C@H](N=[N+]=[N-])[C@@H](CO)O2)c(=O)[nH]c1=O` [ZIDOVUDINE] the same measures were 34.4 µM, 129 µM and above 374 µM.

As usually defined, the EC50 is the concentration needed to bring the measured effect to its halfway point. The CC50 is the concentration at which the toxic effect on the cells reaches its halfway point.
